In brackets after ≈: the same amount, converted by molar mass.
What was measured:
Rattus norvegicus [1] = assay: Dose normalized unbound AUC in Wistar rat at 1 mg/kg, iv by LC-MS/MS analysis; type: ADME, organism-based; settings: in vivo
Outline: (§1)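 Rats dosed iv at 10 mg/kg or 1 mg/kg. Dose-normalized AUC (μg·h/(mL·dose)) and its unbound counterpart derived via fraction unbound. Clearance, unbound clearance, Vdss and half-life also derived.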

Escherichia coli [2] = assay: Antibacterial activity against Escherichia coli MG1655 harboring AcrAB deletion mutant by CLSI broth microdilution method; type: functional; settings: K-12 substr. MG1655
Outline: (§2)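 MIC (μg/mL) measured against engineered derivatives of E. coli MG1655. ΔrfaC has truncated LPS (raised permeability). ΔtolC lacks the outer-membrane TolC efflux component. ΔacrAB lacks the AcrAB efflux system of the cytoplasmic membrane.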

[3] = Inhibition of wild-type Pseudomonas aeruginosa DNA topoisomerase-4 mediated supercoiled pBR322 DNA relaxation by ethidium bromide based agarose gel electrophoresis
Rattus norvegicus [4] = assay: Unbound clearance in Wistar rat at 1 mg/kg, iv by LC-MS/MS analysis; type: ADME, organism-based; settings: in vivo; outline: as §1
[5] = Lipophilicity, log D of the compound at pH 7.4; type: physicochemical; settings: buffer
[6] = Inhibition of wild-type Acinetobacter baumannii DNA topoisomerase-4 mediated supercoiled pBR322 DNA relaxation by ethidium bromide based agarose gel electrophoresis
[7] = Terminal half-life in Wistar rat at 1 mg/kg, iv by LC-MS/MS analysis; type: ADME, organism-based; settings: in vivo, read-out: beta t1/2 (converted); outline: as §1
Escherichia coli [8] = assay: Antibacterial activity against Escherichia coli MG1655 harboring rfac deletion mutant by CLSI broth microdilution method; type: functional; settings: K-12 substr. MG1655; outline: as §2
Escherichia coli [9] = assay: Antibacterial activity against Escherichia coli MG1655 harboring tolC deletion mutant by CLSI broth microdilution method; type: functional; settings: K-12 substr. MG1655; outline: as §2
Escherichia coli [10] = assay: Ratio of MIC for wild-type Escherichia coli MG1655 to MIC for Escherichia coli MG1655 harboring rfac deletion mutant; type: functional, K-12 substr. MG1655
Outline: (§3)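 Fold change in MIC for each MG1655 derivative (ΔacrAB, ΔrfaC, ΔtolC) relative to the MIC measured on wild-type E. coli MG1655, with both MICs in μg/mL.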

[11] = Fraction unbound in Wistar rat plasma at 1 mg/kg, iv by rapid equilibrium dialysis; type: ADME, organism-based; outline: as §1
Acinetobacter baumannii = assay: Antibacterial activity against fluoroquinolone-resistant Acinetobacter baumannii T6474 by CLSI broth microdilution method; type: functional
[12] = Inhibition of wild-type Acinetobacter baumannii DNA gyrase supercoiling activity using relaxed pBR322 DNA as substrate by ethidium bromide based agarose gel electrophoresis
[13] = Inhibition of wild-type Pseudomonas aeruginosa DNA gyrase supercoiling activity using relaxed pBR322 DNA as substrate by ethidium bromide based agarose gel electrophoresis
Escherichia coli [14] = assay: Ratio of MIC for wild-type Escherichia coli MG1655 to MIC for Escherichia coli MG1655 harboring tolC deletion mutant; type: functional, K-12 substr. MG1655; outline: as §3
Escherichia coli [15] = assay: Ratio of MIC for wild-type Escherichia coli MG1655 to MIC for Escherichia coli MG1655 harboring AcrAB deletion mutant; type: functional, K-12 substr. MG1655; outline: as §3
[16] = Clearance in Wistar rat at 1 mg/kg, iv by LC-MS/MS analysis; type: ADME, organism-based; settings: in vivo; outline: as §1
Escherichia coli [17] = assay: Antibacterial activity against wild-type Escherichia coli MG1655 by CLSI broth microdilution method; type: functional; settings: K-12 substr. MG1655
Outline: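 MIC (μg/mL) determined on wild-type E. coli MG1655, the parent of isogenic strains with truncated LPS or deleted TolC or AcrAB efflux.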

Rattus norvegicus [18] = assay: Dose normalized AUC in Wistar rat at 1 mg/kg, iv by LC-MS/MS analysis; type: ADME, organism-based; settings: in vivo
[19] = Volume of distribution at steady state in Wistar rat at 1 mg/kg, iv by LC-MS/MS analysis; type: ADME, organism-based; settings: in vivo, read-out: Vdss
Outline: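 Rats received a single intravenous dose of 10 or 1 mg/kg depending on the compound. Clearance, unbound clearance, Vdss, terminal half-life and dose-normalized AUC were derived from plasma exposure, with unbound fraction (fu) reported for this species.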

[20] = Inhibition of wild-type Escherichia coli DNA gyrase supercoiling activity using relaxed pBR322 DNA as substrate by ethidium bromide based agarose gel electrophoresis
[21] = Cardiotoxicity against human induced pluripotent stem cell-derived cardiomyocytes assessed as total drug concentration causing effect on spontaneous rhythm after 5 to 60 mins by Fluo-4 dye based fluorescence assay; type: toxicity; settings: cardiac muscle cell
Outline: (§4)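 Spontaneous beating rhythm of human iPSC-derived cardiomyocytes monitored. Reported value is the lowest active concentration, free or total. Free/total conversion corrected for 20% serum in the test solution.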

[22] = target: Voltage-gated inwardly rectifying potassium channel KCNH2 (Homo sapiens, UniProt Q12809); assay: (§5) Inhibition of human ERG assessed as reduction of K+ current
hERG (KCNH2) [23] = target: T1, hERG (KCNH2) (Homo sapiens, UniProt Q12809); assay: as §5; settings: human
Cavia porcellus [24] = assay: (§6) Cardiotoxicity in Dunkin-Hartley guinea pig assessed as free plasma concentration causing effect on QT interval administered as iv at 3 mg/kg for first 20 mins of infusion followed by 10 mg/kg for second 20 mins of infusion followed by 30 mg/kg for third 20 mins of infusion by LC-MS/MS analysis; type: toxicity, organism-based; settings: in vivo
Outline: (§7)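 Anesthetized guinea pigs received 3, 10 and 30 mg/kg iv over three consecutive 20 min periods. MAP, HR and ECG intervals (PR, QRS, RR, QT) recorded continuously. Blood drawn at the end of each period for drug levels. Value is the lowest plasma concentration differing from vehicle-treated animals. Free level uses unbound fraction from rapid equilibrium dialysis of guinea pig plasma.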

Cavia porcellus [25] = assay: Cardiotoxicity in Dunkin-Hartley guinea pig assessed as free plasma concentration causing effect on heart rate administered as iv at 3 mg/kg for first 20 mins of infusion followed by 10 mg/kg for second 20 mins of infusion followed by 30 mg/kg for third 20 mins of infusion by LC-MS/MS analysis; type: toxicity, organism-based; settings: in vivo; outline: as §7
[26] = Cardiotoxicity against human induced pluripotent stem cell-derived cardiomyocytes assessed as free drug concentration causing inhibition of spontaneous rhythm after 5 to 60 mins by Fluo-4 dye based fluorescence assay; type: toxicity; settings: cardiac muscle cell; outline: as §4
Pseudomonas aeruginosa = assay: Antibacterial activity against Pseudomonas aeruginosa ATCC 27853 by CLSI broth microdilution method; type: functional
[27] = Inhibition of wild-type Escherichia coli DNA topoisomerase-4 mediated supercoiled pBR322 DNA relaxation by ethidium bromide based agarose gel electrophoresis
Cavia porcellus [28] = assay: as §6, with “mean arterial pressure” for “QT interval”; type: toxicity, organism-based; settings: in vivo; outline: as §7
Cavia porcellus [29] = assay: Cardiotoxicity in Dunkin-Hartley guinea pig assessed as free plasma concentration causing effect on PR interval administered as iv at 3 mg/kg for first 20 mins of infusion followed by 10 mg/kg for second 20 mins of infusion followed by 30 mg/kg for third 20 mins of infusion by LC-MS/MS analysis; type: toxicity, organism-based; settings: in vivo; outline: as §7
Cavia porcellus [30] = assay: Cardiotoxicity in Dunkin-Hartley guinea pig assessed as free plasma concentration causing effect on QRS interval administered as iv at 3 mg/kg for first 20 mins of infusion followed by 10 mg/kg for second 20 mins of infusion followed by 30 mg/kg for third 20 mins of infusion by LC-MS/MS analysis; type: toxicity, organism-based; settings: in vivo; outline: as §7
Staphylococcus aureus = assay: Antibacterial activity against Staphylococcus aureus ATCC 29213 by CLSI broth microdilution method; type: functional
[31] = Fraction unbound in Dunkin-Hartley guinea pig plasma administered as iv at 3 mg/kg for first 20 mins of infusion followed by 10 mg/kg for second 20 mins of infusion followed by 30 mg/kg for third 20 mins of infusion by rapid equilibrium dialysis; type: ADME, organism-based, Cavia porcellus
Escherichia coli [32] = assay: Antibacterial activity against wild-type Escherichia coli ATCC 25922 by CLSI broth microdilution method; type: functional
hERG (KCNH2) [33] = target: T1, hERG (KCNH2); assay: Inhibition of human ERG assessed as reduction of K+ current at 30 uM
Outline: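 hERG K+ channel current reduction measured at 30 μM compound concentration.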

T1 sequence (Q12809 whole entry, the tested form may be a part): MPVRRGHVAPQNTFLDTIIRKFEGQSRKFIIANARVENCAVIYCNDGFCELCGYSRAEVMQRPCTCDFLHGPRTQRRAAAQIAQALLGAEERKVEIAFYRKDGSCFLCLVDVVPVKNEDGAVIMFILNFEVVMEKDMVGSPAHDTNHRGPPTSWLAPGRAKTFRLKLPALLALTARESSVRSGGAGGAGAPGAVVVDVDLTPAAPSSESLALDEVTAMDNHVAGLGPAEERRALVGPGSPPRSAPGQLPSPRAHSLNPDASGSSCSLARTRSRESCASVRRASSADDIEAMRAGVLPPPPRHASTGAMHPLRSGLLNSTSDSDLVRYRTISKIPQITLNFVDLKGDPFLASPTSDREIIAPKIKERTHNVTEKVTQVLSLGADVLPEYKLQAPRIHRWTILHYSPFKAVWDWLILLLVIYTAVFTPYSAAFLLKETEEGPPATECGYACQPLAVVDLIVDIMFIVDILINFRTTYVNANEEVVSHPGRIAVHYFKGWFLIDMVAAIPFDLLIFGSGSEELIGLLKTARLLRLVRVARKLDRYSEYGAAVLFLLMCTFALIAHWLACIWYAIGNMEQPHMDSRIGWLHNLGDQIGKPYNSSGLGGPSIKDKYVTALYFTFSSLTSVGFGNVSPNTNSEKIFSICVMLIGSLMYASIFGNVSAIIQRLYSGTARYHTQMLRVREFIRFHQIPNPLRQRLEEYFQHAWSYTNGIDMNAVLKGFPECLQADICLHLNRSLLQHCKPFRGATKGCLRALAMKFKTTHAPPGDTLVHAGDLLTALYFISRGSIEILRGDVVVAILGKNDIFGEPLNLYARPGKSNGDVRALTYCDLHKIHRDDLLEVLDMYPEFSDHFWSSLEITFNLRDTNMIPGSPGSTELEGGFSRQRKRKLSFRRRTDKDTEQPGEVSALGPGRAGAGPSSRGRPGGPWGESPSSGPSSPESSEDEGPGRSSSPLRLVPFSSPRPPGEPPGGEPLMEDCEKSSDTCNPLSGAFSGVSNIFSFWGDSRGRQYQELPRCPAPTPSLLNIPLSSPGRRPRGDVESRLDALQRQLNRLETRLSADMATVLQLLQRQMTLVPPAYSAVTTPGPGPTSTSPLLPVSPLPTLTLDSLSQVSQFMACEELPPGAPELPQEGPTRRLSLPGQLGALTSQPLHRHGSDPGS
Chain of Voltage-gated inwardly rectifying potassium channel KCNH2 (Q12809 whole entry): as the sequence (Q12809 whole entry, the tested form may be a part) above

Row | SMILES | fAUC/dose (Rattus norvegicus [1]) [µg·h/mL] | IC50 [3] [nM] | CL free (Rattus norvegicus [4]) [mL/min/kg] | logD [5] | IC50 [6] [nM] | half-life [7] [h] | fraction unbound [11] | MIC (Acinetobacter baumannii) [µg/mL] | IC50 [12] [nM] | IC50 [13] [nM] | clearance [16] [mL/min/kg] | AUC/dose (Rattus norvegicus [18]) [ng·h/mL] | Vd [19] [L/kg] | also measured
1 | COc1ccc2ncc(F)c(C[C@H](O)[C@@H]3CC[C@@H](NCc4ccc5c(n4)NC(=O)CO5)CO3)c2n1 | 39 | 125 | 430 | 2 | 125 | 1.3 | 0.086 | 0.125 (≈ 0.259 µM) | 125 | 125 | 37 | 457 | 2.5 | MIC (Escherichia coli [2]): 0.004 µg/mL (≈ 0.00827 µM); MIC (Escherichia coli [8]): 0.031 µg/mL (≈ 0.0641 µM); MIC (Escherichia coli [9]): 0.004 µg/mL (≈ 0.00827 µM); Ratio (Escherichia coli [10]): 16; Ratio (Escherichia coli [14]): 100; Ratio (Escherichia coli [15]): 100; MIC (Escherichia coli [17]): 0.5 µg/mL (≈ 1.03 µM)
2 | COc1ccc2ccc(=O)n(C[C@H](O)[C@@H]3CC[C@@H](NCc4ccc5c(n4)NC(=O)CO5)CO3)c2n1 | 63 | 30 | 263 | 2 | 125 | 1 | 0.167 | ≤ 0.03 | 125 | 125 | 44 | 378 | 2.5 | IC50 [20]: 125 nM; Drug uptake [21]: 1.4 µM; IC50 [22]: 15000 nM; IC20 (hERG (KCNH2) [23]): 3700 nM; Cp(f) (Cavia porcellus [24]): 1.5 µM; Cp(f) (Cavia porcellus [25]): 6 µM; Drug uptake(free) [26]: 0.86 µM; MIC (Pseudomonas aeruginosa): 8 µg/mL (≈ 16.6 µM); IC50 [27]: 30 nM; Cp(f) (Cavia porcellus [28]): 21 µM; Cp(f) (Cavia porcellus [29]): > 21 µM; Cp(f) (Cavia porcellus [30]): 21 µM; MIC (Staphylococcus aureus): ≤ 0.03 µg/mL; fraction unbound at 20 min [31]: 0.43; MIC (Escherichia coli [32]): 0.5 µg/mL (≈ 1.04 µM); inhibition at 30 µM (hERG (KCNH2) [33]): 71%

From ChEMBL document CHEMBL4049439, “Synthesis and Characterization of Tetrahydropyran-Based Bacterial Topoisomerase Inhibitors with Antibacterial Activity against Gram-Negative Bacteria” (J Med Chem, 2017)
